Results from ChEMBL document CHEMBL4011638, “Semisynthetic Flavone-Derived Antimicrobials with Therapeutic Potential against Methicillin-Resistant Staphylococcus aureus (MRSA)” (J Med Chem, 2017).
In brackets after ≈: the same amount, converted by molar mass. Activity calls are given as the source filed them. The rule behind the calls is not given here.

What was measured:
[1] = system: Bacillus cereus; test: Antibacterial activity against Bacillus cereus ATCC 11778 after 24 hrs by broth microdilution method; assay type: functional; details: ATCC 11778, 24 h
In short: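 MIC by CLSI broth microdilution in cation-adjusted Mueller–Hinton broth, tubes. Compounds in H2O or DMF, diluted in PBS to 1000 μg/mL stocks, then serial 2-fold dilutions (final DMF 2.5%). Inoculum ~5×10^5 CFU/mL from TSA plates grown 35 °C 20 h. Incubation 35 °C 24 h; MIC = no visible growth vs control. Biological replicates.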

[2] = system: Staphylococcus aureus; test: Antibacterial activity against methicillin-resistant Staphylococcus aureus DM 21455 after 24 hrs by broth microdilution method; assay type: functional; details: DM 21455, 24 h
In short: (§1)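 Broth microdilution per CLSI in cation-adjusted Mueller−Hinton broth, in tubes. Compounds dissolved in H2O or DMF, then diluted in PBS to 1000 μg/mL stocks. Serial 2-fold dilutions were made, with final DMF 2.5%. Organisms were grown on TSA at 35 °C for 20 h and adjusted to ~5× 10^5 CFU/mL. Tubes were incubated at 35 °C for 24 h. MIC was the lowest concentration with no visible growth versus control. Biological replicates.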

[3] = system: Staphylococcus aureus; test: Antibacterial activity against Staphylococcus aureus DM4001R after 24 hrs by broth microdilution method; assay type: functional; in short: as §1
[4] = system: Staphylococcus aureus; test: Antibacterial activity against methicillin-resistant Staphylococcus aureus DM 9808R after 24 hrs by broth microdilution method; assay type: functional; in short: as §1
[5] = system: Staphylococcus aureus; test: Antibacterial activity against methicillin-resistant Staphylococcus aureus ATCC 43300 after 24 hrs by broth microdilution method; assay type: functional; details: ATCC 43300, 24 h; in short: as §1
[6] = system: Staphylococcus aureus; test: Antibacterial activity against methicillin-sensitive Staphylococcus aureus DM4299 after 24 hrs by broth microdilution method; assay type: functional; details: DM4299, 24 h; in short: as §1
[7] = system: Staphylococcus aureus; test: Antibacterial activity against methicillin-resistant Staphylococcus aureus ATCC 700699 after 24 hrs by broth microdilution method; assay type: functional; details: ATCC 700699, 24 h; in short: as §1
[8] = system: Staphylococcus aureus; test: Antibacterial activity against methicillin-sensitive Staphylococcus aureus ATCC 29737 after 24 hrs by broth microdilution method; assay type: functional; details: ATCC 29737, 24 h; in short: as §1
[9] = system: Staphylococcus aureus; test: Antibacterial activity against methicillin-sensitive Staphylococcus aureus DM4583R after 24 hrs by broth microdilution method; assay type: functional; in short: as §1
[10] = system: Staphylococcus aureus; test: Antibacterial activity against methicillin-resistant Staphylococcus aureus DB68004 after 24 hrs by broth microdilution method; assay type: functional; details: DB68004, 24 h; in short: as §1
[11] = system: Staphylococcus aureus; test: Antibacterial activity against methicillin-sensitive Staphylococcus aureus DM4400R after 24 hrs by broth microdilution method; assay type: functional; in short: as §1
[12] = system: Staphylococcus aureus; test: Antibacterial activity against methicillin-sensitive Staphylococcus aureus ATCC 6538 after 24 hrs by broth microdilution method; assay type: functional; details: ATCC 6538, 24 h; in short: as §1
[13] = system: Staphylococcus aureus; test: Antibacterial activity against methicillin-resistant Staphylococcus aureus BAA-38 after 24 hrs by broth microdilution method; assay type: functional; details: BAA-38, 24 h; in short: as §1
[14] = system: Staphylococcus aureus; test: Antibacterial activity against methicillin-resistant Staphylococcus aureus DB6506 after 24 hrs by broth microdilution method; assay type: functional; details: DB6506, 24 h; in short: as §1
[15] = system: Staphylococcus aureus; test: Antibacterial activity against methicillin-sensitive Staphylococcus aureus ATCC 29213 after 24 hrs by broth microdilution method; assay type: functional; details: ATCC 29213, 24 h; in short: as §1
[16] = system: Staphylococcus aureus; test: Antibacterial activity against methicillin-resistant Staphylococcus aureus DB57964 after 24 hrs by broth microdilution method; assay type: functional; details: DB57964, 24 h; in short: as §1
[17] = system: Staphylococcus aureus; test: Ratio of MIC for Staphylococcus aureus ATCC 29213 after […] passages to MIC for Staphylococcus aureus ATCC 29213; assay type: functional
In short: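 Serial passage. Initial MIC was determined against S. aureus ATCC29213 by broth microdilution. Bacteria from duplicate tubes at 0.5× MIC were diluted to ~5 × 10^5 CFU/mL for the next MIC round. Each round was incubated at 35 °C for 24 h and the fold increase in MIC recorded. Gatifloxacin and norfloxacin served as comparators. Repeated for 17 passages, biological replicates.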

[18] = Ratio of HC50 for New Zealand white rabbit RBC to MIC for methicillin-sensitive Staphylococcus aureus DM4583R
In short: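 HC50 measured on fresh New Zealand white rabbit RBCs, washed three times in PBS, at 4% v/v final. Cells were incubated with 2-fold serial dilutions (DMF final 0.5%) at 37 °C for 1 h, then centrifuged. Supernatant absorbance was read at 576 nm, with PBS as 0% and 2% Triton X-100 as 100% lysis. HC50 is the concentration lysing 50% of cells, divided by MIC from broth microdilution.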

[19] = system: Lipid bilayer; test: Membrane permeabilization activity in DOPE/DOPG large unilamellar liposomes assessed as leakage of calcein at 1:4 to 1:8 compound to lipid ratio by fluorescence assay
[20] = system: Staphylococcus aureus; test: Induction of plasma membrane permeability in methicillin-resistant Staphylococcus aureus DM9808R assessed as increase in fluorescence intensity at 12.5 ug/ml measured every 1 sec for 50 mins by SYTOX green dye based fluorimetric assay; assay type: functional
In short: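 Exponential-phase MRSA DM9808R grown on TSA, washed twice and resuspended in PBS (10 mM, pH 7) to OD600 0.2. Cells were loaded with 0.3 μM SYTOX Green in the dark until fluorescence stabilized. Test samples were then added (final DMF 0.5%). Fluorescence at ex 504/em 523 nm was recorded every 1 s for 50 min. Biological replicates.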

| Compound | MIC [1] | MIC [2] | MIC [3] | MIC [4] | MIC [5] | MIC [6] | MIC [7] | MIC [8] | MIC [9] | MIC [10] | MIC [11] | MIC [12] | MIC [13] | MIC [14] | MIC [15] | MIC [16] | Ratio [17] | Ratio [18] | Activity [19] | Activity [20] |
| --- | --- | --- | --- | --- | --- | --- | --- | --- | --- | --- | --- | --- | --- | --- | --- | --- | --- | --- | --- | --- |
| COc1ccc(-c2oc3c(CC=C(C)C)c(OCCBr)cc(O)c3c(=O)c2OCCBr)cc1 | 5 µM | 5 µM | 5 µM | 10 µM |  |  |  |  |  |  |  |  |  |  |  |  |  |  |  |  |
| CN[C@H](CC(C)C)C(=O)N[C@H]1C(=O)N[C@@H](CC(N)=O)C(=O)N[C@H]2C(=O)N[C@H]3C(=O)N[C@H](C(=O)N[C@H](C(=O)O)c4cc(O)cc(O)c4-c4cc3ccc4O)[C@H](O)c3ccc(c(Cl)c3)Oc3cc2cc(c3O[C@@H]2O[C@H](CO)[C@@H](O)[C@H](O)[C@H]2O[C@H]2C[C@](C)(N)[C@H](O)[C@H](C)O2)Oc2ccc(cc2Cl)[C@H]1O [VANCOMYCIN] | 1.1 µM | 1.1 µM | 1.1 µM | 2.2 µM | 0.78 µg/mL (≈ 0.538 µM) | 1.56 µg/mL (≈ 1.08 µM) | 1.56 µg/mL (≈ 1.08 µM) | 0.78 µg/mL (≈ 0.538 µM) | 1.56 µg/mL (≈ 1.08 µM) | 1.56 µg/mL (≈ 1.08 µM) | 0.78 µg/mL (≈ 0.538 µM) | 0.78 µg/mL (≈ 0.538 µM) | 1.56 µg/mL (≈ 1.08 µM) | 0.78 µg/mL (≈ 0.538 µM) | 1.56 µg/mL (≈ 1.08 µM) | 0.78 µg/mL (≈ 0.538 µM) |  |  |  |  |
| CCn1cc(C(=O)O)c(=O)c2cc(F)c(N3CCNCC3)cc21 [NORFLOXACIN] |  |  |  |  |  |  |  |  |  |  |  |  |  |  |  |  | 128 |  |  |  |
| CCN(CC)CCCCCCOc1cc(O)c2c(=O)c(OCCCCCCN(CC)CC)c(-c3ccc(OC)cc3)oc2c1CC=C(C)C | 12.5 µg/mL | 3.13 µg/mL | 6.25 µg/mL | 3.13 µg/mL |  |  |  |  |  |  |  |  |  |  |  |  |  |  |  |  |
| COC(=O)[C@H](CCCNC(=N)N)NC(=O)COc1cc(O)c2c(=O)c(O)c(-c3ccc(OC)cc3)oc2c1CC=C(C)C | 10.4 µM | 10.4 µM | 5.2 µM | 5.2 µM |  |  |  |  |  |  |  |  |  |  |  |  |  |  |  |  |
| CC(C)(C)c1cc(C(C)(C)C)c2[nH]c(C(C)(C)C)c(C[C@H](NC(=O)[C@@H](N)CCCNC(=N)N)C(=O)N[C@@H](CCCNC(=N)N)C(=O)NCCc3ccccc3)c2c1 [LTX-109] |  |  |  |  | 4 µg/mL (≈ 5.08 µM) | 4 µg/mL (≈ 5.08 µM) | 4 µg/mL (≈ 5.08 µM) | 4 µg/mL (≈ 5.08 µM) | 4 µg/mL (≈ 5.08 µM) | 4 µg/mL (≈ 5.08 µM) | 4 µg/mL (≈ 5.08 µM) | 4 µg/mL (≈ 5.08 µM) | 4 µg/mL (≈ 5.08 µM) | 4 µg/mL (≈ 5.08 µM) | 4 µg/mL (≈ 5.08 µM) | 4 µg/mL (≈ 5.08 µM) |  | 44 |  |  |
| COc1ccc(-c2oc3c(CC=C(C)C)c(O)cc(O)c3c(=O)c2O)cc1 [ICARITIN] | 136 µM | 50 µg/mL | 50 µg/mL | 50 µg/mL | 50 µg/mL (≈ 136 µM) | 50 µg/mL (≈ 136 µM) | 50 µg/mL (≈ 136 µM) | 50 µg/mL (≈ 136 µM) | 50 µg/mL (≈ 136 µM) | 50 µg/mL (≈ 136 µM) | 50 µg/mL (≈ 136 µM) | 50 µg/mL (≈ 136 µM) | 50 µg/mL (≈ 136 µM) | 50 µg/mL (≈ 136 µM) | 50 µg/mL (≈ 136 µM) | 50 µg/mL (≈ 136 µM) |  | > 8 | < 5% | inactive |
| COC(=O)[C@H](Cc1cnc[nH]1)NC(=O)COc1cc(O)c2c(=O)c(OCC(=O)N[C@@H](Cc3cnc[nH]3)C(=O)OC)c(-c3ccc(OC)cc3)oc2c1CC=C(C)C | > 63.5 µM | > 63.5 µM | > 63.5 µM | > 63.5 µM |  |  |  |  |  |  |  |  |  |  |  |  |  |  | < 5% | inactive |
| CCN(CC)CCOc1cc(O)c2c(=O)c(OCCN(CC)CC)c(-c3ccc(OC)cc3)oc2c1CC=C(C)C | > 50 µg/mL | 50 µg/mL | 50 µg/mL | > 50 µg/mL |  |  |  |  |  |  |  |  |  |  |  |  |  |  |  |  |
